Tests used:
Hepatitis B virus [1] = assay: Antiviral activity against HBV infected in HepDES19 cells assessed as reduction viral DNA incubated for 4 days by qPCR analysis; format: functional, organism-based; conditions: HepDES19, 96 h
Summary of the method: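 HepDES19 (HepG2-derived, tetracycline-inducible HBV) cells in 24-well plates, cultured without tetracycline for 2 days, then mock or serial 2-fold compound dilutions for 4 more days. Cytoplasmic HBV core DNA was extracted and quantified by qPCR. EC50 came from triplicate biological experiments by regression.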

[2] = Cytotoxicity against human HepDES19 cells assessed as reduction in cell viability incubated for 6 days by MTT assay; format: toxicity, cell-based; conditions: time 6 day
Summary of the method: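 Tetracycline-free HepDES19 cells in 96-well plates were exposed to […] serial dilutions (50 μM to 0.39 μM) for 6 days. Viability was checked by microscopy and measured by MTT. CC50 was the concentration reducing viability by 50%.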

Hepatitis B virus [3] = assay: Antiviral activity against HBV infected in AML12HBV10 cells assessed as reduction viral replication incubated for 48 hrs; format: functional, organism-based; conditions: AML12HBV10, 48 h
Summary of the method: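 AML12HBV10 cells were seeded at 2 x 10^4 per well without tetracycline. After one day, 2-fold serial dilutions (10 μM to 0.08 μM) were applied for 48 h. Lysates were denatured, neutralized and dot-blotted, then hybridized with a 32P-labelled riboprobe specific for HBV minus-strand DNA and read by phosphorimager. EC50 was the concentration reducing HBV DNA by 50%.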

[4] = Cytotoxicity against mouse AML12 cells assessed as reduction in cell viability incubated for 48 hrs by MTT assay; format: toxicity, cell-based; conditions: AML12 cells
Summary of the method: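 Stable AML12HBV10 hepatocytes (AML12-derived), cultured without tetracycline, were exposed to 2-fold serial dilutions (50 μM to 1.56 μM) for 48 h. Viability was inspected microscopically and quantified by MTT. CC50 was the concentration lowering viability by 50%.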

EC50 (Hepatitis B virus [3]) [µM] | SMILES | EC50 (Hepatitis B virus [1]) [µM] | CC50 at 144 h [2] [µM] | CC50 at 48 h [4] [µM]
– | O=C(Nc1ccc(F)c(Cl)c1)c1cccc2c1OCCO2 | 1.02 | > 50 | –
> 10 | CC1(C)CCN(CC2CNc3ccccc3N2C(=O)Nc2ccc(F)c(Cl)c2)CC1 (stereo unspecified) | – | – | > 40
> 10 | O=S(=O)(Nc1ccc(F)c(Cl)c1)N1CCNc2ccccc21 | – | – | > 100
0.65 | O=C(Nc1cccc(Cl)c1)N1CCN(C(=O)Nc2ccc(F)c(Cl)c2)c2ccccc21 | – | – | > 100
0.27 | Cc1cc(NC(=O)N2c3ccccc3NCC2CN2CCC(F)(F)CC2)ccc1F (stereo unspecified) | – | – | > 50
0.32 | O=C(Nc1cc(F)c(F)c(F)c1)N1CCN(C(=O)Nc2ccc(F)c(Cl)c2)c2ccccc21 | – | – | > 20
0.19 | O=C(Nc1ccc(F)c(C(F)F)c1)N1CCNc2ccccc21 | – | – | > 20
> 10 | O=C(NCc1ccccc1)N1CCN(C(=O)Nc2ccc(F)c(Cl)c2)c2ccccc21 | – | – | > 20
> 10 | CC1CN(C(=O)Nc2ccc(F)c(Cl)c2)c2ccccc2N1 (stereo unspecified) | – | – | > 50
> 10 | O=C(Nc1ccc(F)c(Cl)c1)N1CCN(C(=O)Nc2ccc(F)c(Cl)c2)[C@H]2CCCC[C@H]21 | – | – | > 100
> 10 | O=C(Nc1ccc(F)c(Cl)c1)C1CCNc2ccccc21 (racemic) | – | – | > 100
> 10 | O=C(Nc1ccc(F)c(Cl)c1)N1CCc2cccnc21 | – | – | > 25
> 10 | O=C1CN(C(=O)Nc2ccc(F)c(Cl)c2)c2ccccc2N1 | – | – | > 50
7.34 | O=C(Nc1ccccc1)N1CCN(C(=O)Nc2ccc(F)c(Cl)c2)c2ccccc21 | – | – | > 12.5
1.66 | [N-]=[N+]=Nc1ccc(NC(=O)N2CCNc3ccccc32)cc1Cl | – | – | > 100
0.28 | O=C(Nc1ccc(F)c(Cl)c1)N1c2ccccc2NCC1CN1CCC(F)(F)CC1 (stereo unspecified) | – | – | > 50
0.52 | N#Cc1cc(NC(=O)N2CCNc3ccccc32)ccc1F | – | – | > 20
1.11 | O=C(Nc1ccnc(Cl)c1)N1CCN(C(=O)Nc2ccc(F)c(Cl)c2)c2ccccc21 | – | – | > 20
1.7 | O=C(Nc1ccc(F)c(Cl)c1)N1c2ccccc2NCC1CN1CCC(F)(F)C1 (stereo unspecified) | – | – | > 100
0.29 | O=C(Nc1cc(F)c(F)c(F)c1)N1c2ccccc2NCC1CN1CCC(F)(F)CC1 (stereo unspecified) | – | – | > 50
0.34 | O=C(Nc1ccc(F)c(C(F)(F)F)c1)N1c2ccccc2NCC1CN1CCC(F)(F)CC1 (stereo unspecified) | – | – | 31.4
1.13 | O=C(Nc1cccc(Cl)c1)N1CCNc2ccccc21 | – | – | > 100
7.3 | O=C(Nc1ccc(F)c(Cl)c1)N1c2ccccc2NCC1CN1CCOCC1 (stereo unspecified) | – | – | > 40
5.76 | O=C(Nc1cccnc1)N1CCN(C(=O)Nc2ccc(F)c(Cl)c2)c2ccccc21 | – | – | > 100
> 10 | NC1CCN(C(=O)Nc2ccc(F)c(Cl)c2)c2ccccc21 (racemic) | – | – | > 100
8.07 | O=C(NCc1cccc(Cl)c1)N1CCNc2ccccc21 | – | – | > 100

EC50 (Hepatitis B virus [3]) [µM] | SMILES | EC50 (Hepatitis B virus [1]) [µM] | CC50 at 144 h [2] [µM] | CC50 at 48 h [4] [µM]
0.93 | O=C(Nc1cc(F)c(F)c(Cl)c1)N1CCNc2ccccc21 | – | – | > 100
10 | O=C(Nc1ccc(F)c(Cl)c1)N1CC(c2ccccc2)Nc2ccccc21 (stereo unspecified) | – | – | > 50
1.61 | O=C(Nc1ccc(F)c(Cl)c1)N1CC(CN2CCC(F)(F)CC2)N(C(=O)Nc2ccc(F)c(Cl)c2)c2ccccc21 (stereo unspecified) | – | – | > 100
1.14 | O=C(Nc1ccc(F)c(Cl)c1)N1CC(CN2CCC(F)(F)C2)N(C(=O)Nc2ccc(F)c(Cl)c2)c2ccccc21 (stereo unspecified) | – | – | > 100
0.24 | Cc1cc(NC(=O)N2CCNc3ccccc32)ccc1F | – | – | > 20
> 10 | O=C(Nc1ccc(F)c(Cl)c1)N1CC2(CCCC2)Nc2ccccc21 | – | – | > 100
4.5 | CC(C)C1CNc2ccccc2N1C(=O)Nc1ccc(F)c(Cl)c1 (stereo unspecified) | – | – | > 100
4.32 | O=C(Nc1ccc(F)c(Cl)c1)N1CC(CN2CCC(F)(F)CC2)Nc2ccccc21 (stereo unspecified) | – | – | > 100
> 10 | O=C(Nc1ccc(C(O)(C(F)(F)F)C(F)(F)F)cc1)N1CCNc2ccccc21 | – | – | > 20
0.97 | O=C(Nc1ccc(F)c(Cl)c1)N1CCc2ccccc21 | – | – | > 100
0.78 | O=C(Nc1ccc(F)c(Cl)c1)N1c2ccccc2NCC1c1ccccc1 (stereo unspecified) | – | – | > 50
5.09 | O=C(Nc1ccc(F)c(Cl)c1)N1CC(CN2CCC(F)(F)C2)Nc2ccccc21 (stereo unspecified) | – | – | > 100
0.63 | O=C(Nc1cc(F)c(F)c(F)c1)N1CCNc2ccccc21 | – | – | > 100
1.78 | O=C(Nc1ccc(F)c(Cl)c1)N1CCNc2cc(F)c(F)cc21 | – | – | > 100
2.03 | O=C(Nc1ccc(F)c(Cl)c1)N1CC(CN2CCOCC2)N(C(=O)Nc2ccc(F)c(Cl)c2)c2ccccc21 (stereo unspecified) | – | – | > 100
0.35 | O=C(Nc1cccc(Cl)c1)N1c2ccccc2NCC1CN1CCC(F)(F)CC1 (stereo unspecified) | – | – | > 50
> 10 | O=C(Nc1ccc(F)c(Cl)c1)N1CCN(CCCCF)c2ccccc21 | – | – | > 50
> 10 | O=C(Nc1ccc(F)c(Cl)c1)N1CCCCc2ccccc21 | – | – | > 100
> 10 | O=C(Nc1ccc(F)c(Cl)c1)N1CCN[C@H]2CCCC[C@H]21 (relative stereo) | – | – | > 100
0.77 | O=C(Nc1cc(Cl)ccc1F)N1CCNc2ccccc21 | – | – | > 100
0.32 | O=C(Nc1ccc(F)c(C(F)(F)F)c1)N1CCNc2ccccc21 | – | – | > 20
3.02 | CC1CNc2ccccc2N1C(=O)Nc1ccc(F)c(Cl)c1 (stereo unspecified) | – | – | > 100
1.55 | O=C(Nc1ccc(F)c(Cl)c1)N1CCCc2ccccc21 | – | – | > 100
> 10 | O=C(Nc1ccc(F)c(Cl)c1)N1CC(CN2CCOCC2)Nc2ccccc21 (stereo unspecified) | – | – | > 20
> 10 | O=C(Cc1ccc(F)c(Cl)c1)N1CCNc2ccccc21 | – | – | > 20
0.39 | O=C(Nc1ccc(F)c(F)c1)N1c2ccccc2NCC1CN1CCC(F)(F)CC1 (stereo unspecified) | – | – | > 50

SMILES | EC50 (Hepatitis B virus [3]) [µM] | EC50 (Hepatitis B virus [1]) [µM] | CC50 at 144 h [2] [µM] | CC50 at 48 h [4] [µM]
N#Cc1cc(NC(=O)N2c3ccccc3NCC2CN2CCC(F)(F)CC2)ccc1F (stereo unspecified) | 0.09 | 0.15 | > 50 | > 50
O=C(Nc1ccc(F)c(Cl)c1)N1CCN(C(=O)Nc2cc(Cl)c(F)cc2F)c2ccccc21 | 0.39 | 0.95 | 16.8 | > 20
O=C(Nc1ccc(F)c(C(F)F)c1)N1c2ccccc2NCC1CN1CCC(F)(F)CC1 (stereo unspecified) | 0.1 | 0.04 | 29.3 | > 50

— ChEMBL document CHEMBL5625195, “Identification of novel tetrahydroquinoxaline derived phenyl ureas as modulators of the hepatitis B virus nucleocapsid assembly” (Eur J Med Chem, 2023)
